ChEMBL document CHEMBL1914327, “Unichiral 2-(2'-pyrrolidinyl)-1,4-benzodioxanes: the 2R,2'S diastereomer of the N-methyl-7-hydroxy analogue is a potent α4β2- and α6β2-nicotinic acetylcholine receptor partial agonist” (J Med Chem, 2011)
Calls of active or inactive are those of the source. The calls are words filed in the database; no cut-off is given here.

Legend:
[1] = molecular target: T1, Neuronal acetylcholine receptor; alpha4/beta2 (Rattus norvegicus, UniProt P09483+P12390); assay: Displacement of [3H]epibatidine from alpha4beta2 nAChR in Sprague-Dawley rat cerebral cortex by beta counting; format: tissue-based
T1 sequence (P09483 whole entry): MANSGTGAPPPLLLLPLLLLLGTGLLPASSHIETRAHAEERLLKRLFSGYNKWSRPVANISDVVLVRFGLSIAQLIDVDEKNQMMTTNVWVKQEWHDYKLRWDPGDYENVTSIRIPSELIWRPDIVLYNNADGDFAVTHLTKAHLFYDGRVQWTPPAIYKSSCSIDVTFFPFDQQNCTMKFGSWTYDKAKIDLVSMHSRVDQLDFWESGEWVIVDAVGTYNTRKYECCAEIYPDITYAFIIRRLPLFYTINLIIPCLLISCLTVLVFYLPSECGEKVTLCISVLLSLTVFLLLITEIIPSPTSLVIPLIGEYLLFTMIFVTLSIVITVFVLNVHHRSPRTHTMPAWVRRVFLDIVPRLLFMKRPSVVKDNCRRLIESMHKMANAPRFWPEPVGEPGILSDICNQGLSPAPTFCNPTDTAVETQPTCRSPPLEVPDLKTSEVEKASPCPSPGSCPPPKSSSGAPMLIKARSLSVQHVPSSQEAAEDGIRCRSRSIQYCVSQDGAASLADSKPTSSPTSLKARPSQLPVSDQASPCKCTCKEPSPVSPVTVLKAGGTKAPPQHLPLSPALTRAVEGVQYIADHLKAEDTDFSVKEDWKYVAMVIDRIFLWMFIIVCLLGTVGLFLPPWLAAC
T1 sequence (P12390 whole entry): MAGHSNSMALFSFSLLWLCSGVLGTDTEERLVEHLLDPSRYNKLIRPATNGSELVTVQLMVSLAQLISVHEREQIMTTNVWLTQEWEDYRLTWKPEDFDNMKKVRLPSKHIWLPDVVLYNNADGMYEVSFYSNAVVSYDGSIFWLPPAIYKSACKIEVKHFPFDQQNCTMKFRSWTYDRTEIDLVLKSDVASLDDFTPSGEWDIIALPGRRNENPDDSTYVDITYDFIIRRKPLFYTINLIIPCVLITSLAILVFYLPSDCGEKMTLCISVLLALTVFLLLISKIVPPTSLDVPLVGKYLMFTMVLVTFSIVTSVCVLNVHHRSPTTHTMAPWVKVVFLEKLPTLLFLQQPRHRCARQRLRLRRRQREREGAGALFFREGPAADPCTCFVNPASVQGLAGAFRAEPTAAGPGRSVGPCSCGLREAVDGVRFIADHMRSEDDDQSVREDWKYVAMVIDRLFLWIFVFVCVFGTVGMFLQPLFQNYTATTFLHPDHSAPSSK
Procedure, shortened: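 Sprague-Dawley rat cortical membranes in Tris buffer pH 7 with protease inhibitors. Membranes first blocked with 1 μM α-bungarotoxin. Compound (10 pM to 10 mM) preincubated 30 min at rt, then 0.1 nM [3H]epibatidine (final) added overnight at 4 °C. Nonspecific binding defined with 100 nM unlabeled epibatidine. Filtered and beta counted. Ki from three independent experiments fitted by LIGAND.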

[2] = molecular target: Neuronal acetylcholine receptor subunit alpha-7 (Rattus norvegicus, UniProt Q05941); assay: Displacement of [125I]alpha-bungarotoxin from alpha7 nAChR in Sprague-Dawley rat cerebral cortex […]; format: tissue-based
Chain of Neuronal acetylcholine receptor subunit alpha-7 (Q05941 whole entry): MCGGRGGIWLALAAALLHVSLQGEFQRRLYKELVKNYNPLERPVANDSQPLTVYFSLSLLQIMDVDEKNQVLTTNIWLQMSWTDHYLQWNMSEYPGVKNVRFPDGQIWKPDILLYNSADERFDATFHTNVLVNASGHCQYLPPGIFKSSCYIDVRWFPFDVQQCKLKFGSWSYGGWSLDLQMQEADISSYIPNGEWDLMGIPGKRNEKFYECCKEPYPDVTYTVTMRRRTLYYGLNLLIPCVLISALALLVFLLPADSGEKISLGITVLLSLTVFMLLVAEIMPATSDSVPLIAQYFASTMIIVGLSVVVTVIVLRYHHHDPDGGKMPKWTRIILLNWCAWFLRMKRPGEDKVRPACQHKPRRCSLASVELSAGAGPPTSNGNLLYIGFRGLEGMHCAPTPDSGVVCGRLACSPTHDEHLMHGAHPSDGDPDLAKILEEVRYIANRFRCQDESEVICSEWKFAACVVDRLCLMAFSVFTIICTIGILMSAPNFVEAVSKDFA

HEK293 = assay: Selectivity ratio of Ki for human alpha3beta4 nAChR expressed in human HEK293 cells to Ki for alpha4beta2 nAChR in rat cerebral cortex; format: cell-based
[3] = molecular target: Neuronal acetylcholine receptor; alpha3/beta4 (Homo sapiens, UniProt P30926+P32297); assay: Displacement of [3H]epibatidine from human alpha3beta4 nAChR expressed in human HEK293 cells by scintillation counting; format: cell-based
Chain of Neuronal acetylcholine receptor; alpha3/beta4 (Homo sapiens, UniProt P30926+P32297) (P30926 whole entry): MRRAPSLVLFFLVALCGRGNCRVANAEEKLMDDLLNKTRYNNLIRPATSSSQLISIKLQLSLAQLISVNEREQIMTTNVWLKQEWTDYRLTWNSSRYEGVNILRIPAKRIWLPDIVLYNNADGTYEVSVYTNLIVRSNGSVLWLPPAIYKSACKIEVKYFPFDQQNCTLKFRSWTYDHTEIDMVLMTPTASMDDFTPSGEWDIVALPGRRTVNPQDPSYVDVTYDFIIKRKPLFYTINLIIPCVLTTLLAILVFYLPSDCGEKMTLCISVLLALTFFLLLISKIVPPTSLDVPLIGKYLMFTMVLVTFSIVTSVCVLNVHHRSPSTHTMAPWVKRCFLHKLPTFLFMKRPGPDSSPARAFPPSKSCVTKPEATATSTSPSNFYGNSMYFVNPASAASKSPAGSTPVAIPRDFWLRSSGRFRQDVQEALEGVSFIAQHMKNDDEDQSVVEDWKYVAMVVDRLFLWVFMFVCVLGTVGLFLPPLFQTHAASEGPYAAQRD
Chain of Neuronal acetylcholine receptor; alpha3/beta4 (Homo sapiens, UniProt P30926+P32297) (P32297 whole entry): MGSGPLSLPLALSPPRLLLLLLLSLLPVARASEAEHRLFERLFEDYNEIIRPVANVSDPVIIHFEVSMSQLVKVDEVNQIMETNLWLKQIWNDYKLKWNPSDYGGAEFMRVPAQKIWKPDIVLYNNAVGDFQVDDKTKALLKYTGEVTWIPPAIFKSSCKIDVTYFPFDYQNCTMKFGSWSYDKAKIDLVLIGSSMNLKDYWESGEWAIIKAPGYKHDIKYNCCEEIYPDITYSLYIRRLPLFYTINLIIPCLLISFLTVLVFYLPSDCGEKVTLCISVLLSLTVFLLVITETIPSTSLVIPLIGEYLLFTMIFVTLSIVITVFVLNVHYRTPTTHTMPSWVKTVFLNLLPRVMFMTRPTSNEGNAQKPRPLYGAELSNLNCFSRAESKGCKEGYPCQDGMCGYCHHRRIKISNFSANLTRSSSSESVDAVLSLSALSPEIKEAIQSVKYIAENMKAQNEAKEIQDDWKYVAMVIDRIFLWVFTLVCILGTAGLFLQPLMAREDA
Procedure, shortened: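 Membranes from HEK293 cells transiently transfected with α3 and β4 cDNAs (harvested at 48 h). Compound was preincubated for 5 min, then 0.25 nM [3H]epibatidine was added overnight at 4 °C in Tris buffer (pH 7) with BSA and no Tween. Nonspecific binding used 100 nM epibatidine. Ki was fitted from three experiments in triplicate.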

[4] = molecular target: T2, Neuronal acetylcholine receptor subunit alpha-6/beta-3 (Rattus norvegicus) (UniProt P12391+P43143); assay: Partial agonist activity at alpha6beta2 nAChR in rat striatum assessed as decrease in [3H]dopamine release by beta counting in the presence of antagonist alphaconotoxin MII; format: functional, tissue-based
[5] = molecular target: T1, Neuronal acetylcholine receptor; alpha4/beta2; assay: Partial agonist activity at Nicotinic acetylcholine alpha4beta2 receptor in rat striatum assessed as [3H]dopamine release by beta counting; format: functional, tissue-based
Procedure, shortened: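 Rat striatal slices (150 μm) were preloaded for 30 min with 100 nM [3H]DA in Krebs buffer containing 10 μM pargyline, then washed with pargyline plus 0.5 μM nomifensine. Slices were exposed to agonist for 5 min at 37 °C.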

Rattus norvegicus = species on record: Rattus norvegicus; assay: Selectivity ratio of Ki for alpha7 nAChR in Sprague-Dawley rat cerebral cortex to Ki for alpha4beta2 nAChR in Sprague-Dawley rat cerebral cortex; format: tissue-based
Procedure, shortened: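 Sprague-Dawley rat cortical membranes, with compound (10 pM–10 mM) preincubated 30 min at rt. α4β2 assay: membranes pretreated with 1 μM α-bungarotoxin, then 0.1 nM [3H]epibatidine overnight at 4 °C. α7 assay: 1 nM [125I]α-bungarotoxin overnight at rt. Ki values were from LIGAND fits of three experiments, and the ratio was taken from these Ki values.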

[6] = molecular target: T3, Neuronal acetylcholine receptor; alpha4/beta2 (Rattus norvegicus) (UniProt P09483+P12390); assay: Partial agonist activity at Nicotinic acetylcholine alpha4beta2 receptor in rat striatum assessed as [3H]dopamine release by beta counting relative to nicotine; format: functional, tissue-based
Procedure, shortened: (§1)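 Rat striatal slices (150 μm) were preloaded for 30 min with 100 nM [3H]DA in Krebs buffer containing 10 μM pargyline, then washed with pargyline plus 0.5 μM nomifensine. Slices were exposed to agonist for 5 min at 37 °C. […] EC50/Emax came from nonlinear regression; six replicates, ≥3 experiments.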

[7] = molecular target: Neuronal acetylcholine receptor; alpha3/beta4 (Rattus norvegicus, UniProt P04757+P12392); assay: Partial agonist activity at rat alpha3beta4 nAChR assessed as [3H]noradrenaline release from rat […] by beta counting; format: functional
Chain of Neuronal acetylcholine receptor; alpha3/beta4 (Rattus norvegicus, UniProt P04757+P12392) (P04757 whole entry): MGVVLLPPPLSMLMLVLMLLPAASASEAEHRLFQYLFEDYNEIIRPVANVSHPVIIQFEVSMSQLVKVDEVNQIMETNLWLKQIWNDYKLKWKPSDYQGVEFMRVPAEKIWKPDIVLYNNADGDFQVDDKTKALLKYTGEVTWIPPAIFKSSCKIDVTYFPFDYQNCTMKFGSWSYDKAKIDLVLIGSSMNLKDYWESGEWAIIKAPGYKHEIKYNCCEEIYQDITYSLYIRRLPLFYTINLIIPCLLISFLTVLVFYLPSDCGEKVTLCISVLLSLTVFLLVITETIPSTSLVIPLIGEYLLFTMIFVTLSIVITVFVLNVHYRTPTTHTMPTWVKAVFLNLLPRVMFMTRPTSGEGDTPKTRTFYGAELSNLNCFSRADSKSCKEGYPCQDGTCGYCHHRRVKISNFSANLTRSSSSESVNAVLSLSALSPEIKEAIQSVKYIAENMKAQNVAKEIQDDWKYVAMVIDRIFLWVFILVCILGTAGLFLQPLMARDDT
Chain of Neuronal acetylcholine receptor; alpha3/beta4 (Rattus norvegicus, UniProt P04757+P12392) (P12392 whole entry): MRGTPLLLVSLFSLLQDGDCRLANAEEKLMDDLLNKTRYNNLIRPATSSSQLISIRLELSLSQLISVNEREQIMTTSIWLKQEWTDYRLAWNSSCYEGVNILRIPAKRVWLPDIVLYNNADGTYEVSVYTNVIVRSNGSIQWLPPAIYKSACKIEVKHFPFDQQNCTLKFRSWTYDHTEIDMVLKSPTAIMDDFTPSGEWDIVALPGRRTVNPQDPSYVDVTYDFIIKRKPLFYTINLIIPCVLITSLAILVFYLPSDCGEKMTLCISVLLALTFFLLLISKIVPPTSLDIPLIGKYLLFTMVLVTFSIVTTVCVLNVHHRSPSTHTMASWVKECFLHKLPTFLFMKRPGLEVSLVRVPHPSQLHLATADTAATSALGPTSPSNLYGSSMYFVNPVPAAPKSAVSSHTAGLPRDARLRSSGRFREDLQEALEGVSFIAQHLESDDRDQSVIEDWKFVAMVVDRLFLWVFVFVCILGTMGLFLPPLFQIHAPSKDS

[8] = molecular target: T2, Neuronal acetylcholine receptor subunit alpha-6/beta-3 (Rattus norvegicus); assay: Agonist activity at rat alpha6beta2 nAChR assessed as [3H]dopamine release from rat striatum by beta counting relative to 10 uM nicotine; format: functional
[9] = molecular target: T1, Neuronal acetylcholine receptor; alpha4/beta2; assay: Agonist activity at rat alpha4beta2 nAChR assessed as [3H]dopamine release by beta counting; format: functional; procedure, shortened: as §1
[10] = molecular target: T3, Neuronal acetylcholine receptor; alpha4/beta2 (Rattus norvegicus); assay: Agonist activity at rat alpha4beta2 nAChR assessed as [3H]dopamine release from rat striatum by beta counting relative to 10 uM nicotine; format: functional; procedure, shortened: as §1

| SMILES | Ki [1] | Ki [2] | also measured |
| --- | --- | --- | --- |
| Oc1ccc2c(c1)O[C@H]([C@@H]1CCCN1)CO2 | 9 µM | 33 µM | – |
| Oc1ccc2c(c1)O[C@@H]([C@@H]1CCCN1)CO2 | 1.2 µM | 53 µM | – |
| CN1CCC[C@H]1[C@H]1COc2ccc(-c3ccccc3)cc2O1 | 3.1 µM | 51 µM | – |
| CC(C)Oc1ccc2c(c1)O[C@H]([C@@H]1CCCN1C)CO2 | 9.3 µM | 6.1 µM | – |
| CN1CCC[C@H]1[C@H]1COc2ccc(CO)cc2O1 | 9.5 µM | 12 µM | – |
| CN1CCC[C@H]1[C@@H]1COc2ccc(-c3ccccc3)cc2O1 | 35 µM | 36 µM | – |
| CN1CCC[C@@H]1[C@@H]1COc2ccc(O)cc2O1 | 3 µM | 1.3 µM | – |
| CC(=O)c1ccc2c(c1)O[C@@H]([C@@H]1CCCN1C)CO2 | 11.7 µM | 30 µM | – |
| Cc1ccc2c(c1)O[C@@H]([C@@H]1CCCN1C)CO2 | 5.7 µM | 64 µM | – |
| CN1CCC[C@H]1[C@@H]1COc2ccc(CO)cc2O1 | 51 µM | 60 µM | – |
| CN1CCC[C@@H]1[C@H]1COc2ccc(O)cc2O1 | 3.5 µM | 4.5 µM | – |
| CN1CCC[C@H]1[C@@H]1COc2ccc(Br)cc2O1 | 8.1 µM | 22 µM | – |
| COc1ccc2c(c1)O[C@@H]([C@@H]1CCCN1C)CO2 | 4.2 µM | 26 µM | – |
| CC(C)Oc1ccc2c(c1)O[C@@H]([C@@H]1CCCN1C)CO2 | 3.2 µM | 43 µM | – |
| Oc1ccc2c(c1)O[C@@H]([C@H]1CCCN1)CO2 | 18 µM | 35 µM | – |
| COc1ccc2c(c1)O[C@H]([C@@H]1CCCN1C)CO2 | 17 µM | 32 µM | – |
| CC(=O)c1ccc2c(c1)O[C@H]([C@@H]1CCCN1C)CO2 (racemic) | 97 µM | 110 µM | – |
| CN1CCC[C@H]1[C@@H]1COc2ccc(O)cc2O1 | 0.012 µM | 0.427 µM | Ratio Ki (HEK293): 26; Ki [3]: 0.31 µM; Activity [4]: inactive; EC50 [5]: 0.082 µM; Ratio Ki (Rattus norvegicus): 35; Efficacy [6]: 51%; EC50 [7]: 17.6 µM |
| CN1CCC[C@H]1[C@H]1COc2ccc(O)cc2O1 | 0.421 µM | 20 µM | Ratio Ki (Rattus norvegicus): 47 |
| c1cnc2cc3c(cc2n1)[C@@H]1CNC[C@H]3C1 [VARENICLINE] | – | – | Efficacy [8]: 49%; EC50 [9]: 0.046 µM; Efficacy [10]: 49% |
| CN1CCC[C@H]1[C@H]1COc2ccc(Br)cc2O1 | 3 µM | 22 µM | Kd [1]: 0.036 nM; Kd [2]: 0.0003 µM |
| Oc1ccc2c(c1)O[C@H]([C@H]1CCCN1)CO2 | 1.3 µM | 3 µM | – |
| Cc1ccc2c(c1)O[C@H]([C@@H]1CCCN1C)CO2 | 42 µM | 126 µM | – |
